Test results as given in PubChem BioAssay.
Calls of active or inactive are those of the source.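 The calls were made as follows, unless noted: active = visually confirmed hit in the image check and inhibition above 20%; inconclusive = visually confirmed hit but inhibition not above 20%; inactive = no visual hit in the image check.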

How the values were obtained:
[1] = inhibitors of TNFa-induced NFkB p65 translocation, primary screen, imaging, HUVEC, MLSMR starter and 10KST1 sets (AID 438;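 active = inhibition above 20% together with a positive visual image hit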;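 also: compound added about 3h40 before a 20 min TNFalpha stimulation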;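 as to inhibition: signal is the nuclear over cytoplasmic p65 intensity ratio per well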); conditions: HUVEC TNFa-induced p65 nuclear translocation; cell count: measured here: nuclei count (cytotoxicity indicator), at 2.08 µM; inhibition: at 2 µM, stronger effect = higher value, 0% TNFa-plus-vehicle, 100% no-TNFa wells
[2] = inhibitors of mutant huntingtin aggregation, primary screen, imaging, exon1htt(103Q)mCFP cells, high-content imaging (AID 483;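 active = visual image review flags a hit and inhibition of aggregation exceeds 20%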;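 also: compound exposure lasted 3 days before fixation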;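 as to nuclei count: percent of the per-plate median nuclei count of sample wells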); conditions: exon1htt(103Q)mCFP cell line, aggregate imaging, at 2 µM; inhibition of aggregation: stronger effect = higher value; nuclei count: measured here: cell count, toxicity
[3] = inhibitors of E-selectin induction by TNFa, primary screen, imaging, HUVEC, immunofluorescence, MLSMR starter and 10KST1 sets (AID 487); conditions: HUVEC TNFalpha-induced E-selectin immunofluorescence imaging, at 2 µM; inhibition: stronger effect = higher value; nuclei count: measured here: cell number, toxicity;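 as to inhibition: signal is fraction of cell area covered by stained E-selectin grains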;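 as to nuclei count: 100% = median nuclei count of all wells on the same plate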
[4] = target: Voltage-gated potassium channel subunit beta-2 (Rattus norvegicus) (UniProt P62483); experiment: KvBeta enzyme negative modulators, primary screen, biochemical, NADPH fluorescence (AID 622;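 active = fluorescence slope higher than the sample average by over 3 SD, cut at about -0.22 in these data, passing the limit was not always enough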;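 also: slope of raw intensity against log time taken from 70 to 1610 s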); conditions: recombinant KvBeta, 4-cyanobenzaldehyde reduction, at 10 µM, stronger effect = higher value
Chain of Voltage-gated potassium channel subunit beta-2 (Rattus norvegicus) (P62483 whole entry, looked up): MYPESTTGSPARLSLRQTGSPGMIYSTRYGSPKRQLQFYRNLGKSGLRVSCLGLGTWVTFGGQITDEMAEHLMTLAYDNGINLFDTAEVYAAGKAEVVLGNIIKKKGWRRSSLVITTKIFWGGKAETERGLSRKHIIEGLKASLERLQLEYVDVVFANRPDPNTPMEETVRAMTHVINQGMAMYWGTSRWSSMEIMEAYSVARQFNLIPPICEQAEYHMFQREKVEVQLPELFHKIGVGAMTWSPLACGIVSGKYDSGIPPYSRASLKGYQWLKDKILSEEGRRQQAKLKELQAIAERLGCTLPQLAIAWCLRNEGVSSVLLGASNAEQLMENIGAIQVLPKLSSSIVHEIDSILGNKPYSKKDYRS

[5] = target: Voltage-gated potassium channel subunit beta-2 (Rattus norvegicus) (UniProt P62483); experiment: KvBeta positive modulators, primary screen, biochemical, NADPH fluorescence (AID 623;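 active = NADPH fluorescence slope more negative than the mean of all samples by about 3 SD, 99.7% confidence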;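 also: fluorescence intensity change per second fitted from 20 to 320 s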); conditions: Recombinant KvBeta, NADPH fluorescence decrease slope, 10 min; at 10 µM; stronger effect = lower value
[6] = target: Muscarinic acetylcholine receptor M4 (Homo sapiens) (UniProt P08173); experiment: compounds altering M4/GIRK thallium flux, either direction, primary screen, M4 allosteric agonist project, cell-based, HEK293 M4/GIRK, BTC-AM (AID 625;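 active = fluorescence slope after compound addition differing from the mean of all tested samples at 99.7% confidence, mostly higher but some lower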;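 also: thallium influx through GIRK channels coupled to M4 in HEK293 cells with BTC-AM dye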); conditions: at 10 µM, actives lie on both sides
Chain of Muscarinic acetylcholine receptor M4 (Homo sapiens) (P08173 whole entry, looked up): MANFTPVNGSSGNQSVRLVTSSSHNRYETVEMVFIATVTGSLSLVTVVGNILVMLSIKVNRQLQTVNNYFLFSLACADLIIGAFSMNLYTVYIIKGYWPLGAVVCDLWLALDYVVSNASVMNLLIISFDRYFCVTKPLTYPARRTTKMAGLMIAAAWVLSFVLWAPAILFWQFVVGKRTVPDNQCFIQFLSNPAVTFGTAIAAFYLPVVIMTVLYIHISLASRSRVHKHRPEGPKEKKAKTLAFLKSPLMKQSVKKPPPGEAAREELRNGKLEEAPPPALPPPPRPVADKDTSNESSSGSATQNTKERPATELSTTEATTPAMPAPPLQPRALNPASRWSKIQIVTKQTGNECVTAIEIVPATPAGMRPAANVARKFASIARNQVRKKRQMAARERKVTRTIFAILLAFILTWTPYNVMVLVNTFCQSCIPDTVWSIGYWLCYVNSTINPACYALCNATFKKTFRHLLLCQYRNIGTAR
Method in brief: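 Material – HEK293 cells with M4 receptor and GIRK channels · Buffer or medium – pH 7.3 thallium assay buffer · Doses – one dose, 10 µM final · Timing – cells overnight at 37 °C, BTC-AM loading 1 h, reads 2 min total · Measured by – kinetic fluorescence with BTC-AM dye · Controls – carbachol and DMSO controls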

[7] = inhibitors of Sendai virus-induced IRF3 signaling, primary screen, TLR/RLR signaling modifier project, cell-based, Sendai virus stimulus, luciferase, 10K MLSCN set (AID 602276;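 active = inhibition at or above 50% at 10 µM; inactive = inhibition below 50%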;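 also: firefly luciferase from ISG56 promoter only with Renilla not read in this screen; 0% = Sendai virus plus DMSO and 100% = medium plus DMSO without virus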); conditions: HEK293 RL24 IRF3 luciferase reporter, at 10 µM, stronger effect = higher value
[8] = inhibitors of poly I:C-induced TLR3 signaling, primary screen, cell-based, poly I:C stimulus, luciferase, 10K MLSCN set (AID 602277;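 active = inhibition of the reporter signal at or above 50%; inactive = inhibition below 50%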); conditions: HEK293-TLR3 RL24 IRF3 luciferase reporter, at 10 µM, stronger effect = higher value

| SMILES | cell count [1] | inhibition [1] | inhibition of aggregation [2] | nuclei count [2] | inhibition [3] | nuclei count [3] | fluorescence slope [4] | NADPH fluorescence slope [5] | fluorescence slope [6] | inhibition [7] | inhibition [8] |
| --- | --- | --- | --- | --- | --- | --- | --- | --- | --- | --- | --- |
| CC1CC(=O)C2=C(C1)OC(N)=C(C#N)C2c1coc2ccccc2c1=O (stereo not drawn) | 282 | -10.1% (inactive) | 8.2% (inactive) | 79.3% | 24.1% (inactive) | 82.2% | -0.514 (inactive) | -4.1e-05 (inactive) | 0.00433 (inactive) | 19.2% (inactive) | 23.4% (inactive) |
| CCC(C)NC(=O)C1(C)CCC(=O)N1Cc1ccccc1OC (stereo not drawn) | 406 | -14.1% (inactive) | -3.9% (inactive) | 105% | -15.7% (inactive) | 93.9% | -0.512 (inactive) | 0.000141 (inactive) | 0.00751 (inactive) | 12.9% (inactive) | 22.5% (inactive) |
| COC(=O)c1ccccc1S(=O)(=O)N(Cc1cc2cc3c(cc2[nH]c1=O)OCO3)C1CCCCC1 | 532 | -3.6% (inactive) | -4.8% (inactive) | 134% | -71.1% (inactive) | 161% | -0.487 (inactive) | -9.9e-05 (inactive) | 0.00583 (inactive) | -3.7% (inactive) | -14.5% (inactive) |
| CN(C)CC(=O)N1c2ccccc2CCc2ccc(NC(=O)c3ccc(N)cc3)cc21 | 555 | -15.6% (inactive) | 3.6% (inactive) | 95.1% | -115% (inactive) | 108% | -0.571 (inactive) | -5.5e-05 (inactive) | 0.00297 (inactive) | 11.3% (inactive) | 26.6% (inactive) |
| COCCn1nnnc1C(c1cc2cc(C)cc(C)c2[nH]c1=O)N1CCN(c2ccccc2F)CC1 (stereo not drawn) | 660 | 10.1% (inactive) | -11% (inactive) | 80.7% | 13.5% (inactive) | 130% | -0.413 (inactive) | 0.000111 (inactive) | 0.00818 (inactive) | 16.8% (inactive) | 29.8% (inactive) |
| CC1CN(CC(O)COc2ccc(C(C)C)cc2)CC(C)O1 (stereo not drawn) | 812 | -4.8% (inactive) | 7.5% (inactive) | 120% | -54.5% (inactive) | 140% | -0.534 (inactive) | -0.000138 (inactive) | 0.0054 (inactive) | -56.4% (inactive) | 98.7% (active) |
| COC(=O)Cc1c(C)nc2nc(-c3ccco3)[nH]n2c1=O | 409 | 1.2% (inactive) | 5.5% (inactive) | 93.6% | -28.5% (inactive) | 105% | -0.467 (inactive) | -4e-05 (inactive) | 0.00635 (inactive) | 9.5% (inactive) | 19.1% (inactive) |
| CCOCCCNCC(=O)N1CCN(S(=O)(=O)c2ccc(C)cc2)CC1 | 642 | 19.3% (inactive) | -0.2% (inactive) | 94.5% | -61.6% (inactive) | 131% | -0.614 (inactive) | 1.2e-05 (inactive) | 0.00526 (inactive) | 7.31% (inactive) | 27.6% (inactive) |
| Cc1nc2ccccc2c2oc(C(=O)NCc3ccccn3)cc12 | 234 | -3.8% (inactive) | 17.9% (inactive) | 65.8% | -75.8% (inactive) | 102% | -0.397 (inactive) | 7.6e-05 (inactive) | 0.00573 (inactive) | -2.75% (inactive) | -16.5% (inactive) |
| CCOC(=O)c1cc(-c2ccc3c(c2)OCO3)nc2onc(C)c12 | 402 | 3.7% (inactive) | 21.3% (inactive) | 64.3% | -64.2% (inactive) | 106% | -0.00965 (inactive) | -7.8e-06 (inactive) | 0.00537 (inactive) | -6.27% (inactive) | -18.4% (inactive) |
| CCOC(=O)c1[nH]c2ccccc2c1NC(=O)c1ccco1 | 671 | -8.6% (inactive) | 4.2% (inactive) | 87.8% | 52.3% (inactive) | 102% | -0.332 (inactive) | -6.5e-05 (inactive) | 0.00748 (inactive) | 17.1% (inactive) | 21.7% (inactive) |
| CCSc1nnc(NC(=O)c2cc(C)oc2C)s1 | 352 | -1.4% (inactive) | 5.7% (inactive) | 98.6% | 5.1% (inactive) | 56.1% | -0.451 (inactive) | -4.1e-07 (inactive) | 0.00476 (inactive) | -35.9% (inactive) | -83.6% (inactive) |
| CC(C)(C)N=C1NC(=NC(C)(C)C)c2ccccc21 | 716 | 2.3% (inactive) | -5.7% (inactive) | 106% | -18.9% (inactive) | 107% | -0.525 (inactive) | -7.9e-06 (inactive) | 0.00395 (inactive) | 5.9% (inactive) | 5.38% (inactive) |
| Cc1ccc(S(=O)(=O)N2CCCC2C(=O)OCc2ccco2)cc1 (stereo not drawn) | 411 | -8.4% (inactive) | -7.8% (inactive) | 99% | -0.1% (inactive) | 102% | -0.499 (inactive) | -4e-05 (inactive) | 0.005 (inactive) | -9.42% (inactive) | -8.59% (inactive) |
| COC(=O)c1nn(-c2ccc(-c3ccccc3)cc2)cc1O | 281 | 6% (inactive) | 14.9% (inactive) | 99.2% | 9.1% (inactive) | 111% | -0.493 (inactive) | -1.1e-05 (inactive) | 0.00465 (inactive) | 6.22% (inactive) | 7.64% (inactive) |
| Cc1ccc(CNC(=O)CSc2n[nH]c(N)n2)cc1 | 498 | -7.2% (inactive) | 20% (inactive) | 44.8% | -21.8% (inactive) | 136% | -0.579 (inactive) | -6.4e-05 (inactive) | 0.00347 (inactive) | 15.9% (inactive) | 20.6% (inactive) |
| O=C(CSc1nnc(-c2cccs2)o1)N1CCOCC1 | 280 | -13.9% (inactive) | -11.6% (inactive) | 88.7% | -6.3% (inactive) | 118% | -0.539 (inactive) | -3.4e-05 (inactive) | 0.0054 (inactive) | -8.48% (inactive) | -10.8% (inactive) |
| CCNc1nc(OC)nc(Oc2ccc(=O)n(-c3ccccc3)n2)n1 | 769 | 6.8% (inactive) | 8.6% (inactive) | 106% | -86.7% (inactive) | 124% | -0.261 (inactive) | -3e-05 (inactive) | 0.00602 (inactive) | 16.1% (inactive) | 22% (inactive) |
| CC(C)=CC/C=C1\CCC(C(=O)O)C(C(=O)O)C1 (stereo not drawn) | 661 | -6.8% (inactive) | -3.8% (inactive) | 116% | -30.8% (inactive) | 100% | -0.52 (inactive) | -1.4e-05 (inactive) | 0.00515 (inactive) | 15.6% (inactive) | 13.1% (inactive) |
| CC(=O)Nc1ccc(NC(=O)c2ccccc2F)cc1 | 345 | -4.6% (inactive) | 1.3% (inactive) | 102% | -14.4% (inactive) | 116% | -0.556 (inactive) | -1.7e-05 (inactive) | 0.00528 (inactive) | -10.5% (inactive) | -55% (inactive) |
| COc1ccc(CN(C)CC(=O)c2c(N)n(Cc3ccccc3)c(=O)n(C)c2=O)c(OC)c1 | 459 | -21.4% (inactive) | -15.1% (inactive) | 103% | 2.2% (inactive) | 98.3% | -0.579 (inactive) | -1.3e-05 (inactive) | 0.00645 (inactive) | 17.1% (inactive) | 24.3% (inactive) |
| COc1cc(C(=O)Nc2cc(Cl)ccc2C)c(-n2cnnn2)cc1OC | 715 | 8.8% (inactive) | 15.8% (inactive) | 83.5% | -62.1% (inactive) | 117% | -0.474 (inactive) | 0.00014 (inactive) | 0.00699 (inactive) | 13.5% (inactive) | 15.4% (inactive) |
| C=CCOC(=O)C(C#N)c1nc2ccccc2nc1N1CCN(Cc2ccccc2)CC1 (stereo not drawn) | 469 | -5.7% (inactive) | -12.3% (inactive) | 94.6% | -69.4% (inactive) | 181% | -0.402 (inactive) | 6.8e-05 (inactive) | 0.0023 (inactive) | 10.9% (inactive) | 18.7% (inactive) |
| CCOc1ccc(C(=O)N(CN2CCCC2=O)c2ccc(C)cc2)cc1 | 385 | -1.4% (inactive) | -14.5% (inactive) | 118% | 14.5% (inactive) | 84% | -0.53 (inactive) | -5.9e-05 (inactive) | 0.0056 (inactive) | -0.0171% (inactive) | -43.9% (inactive) |
| N#Cc1c(N)n(CCNC(=O)c2cccs2)c2nc3ccccc3nc12 | 578 | 10.7% (inactive) | 17.7% (inactive) | 99.9% | 29.4% (inactive) | 105% | -0.0517 (inactive) | -2.6e-05 (inactive) | 0.00574 (inactive) | 9.96% (inactive) | -10% (inactive) |
| COC(=O)c1ccccc1NC(=O)c1noc2c1CC(C(C)(C)C)CC2 (stereo not drawn) | 216 | 4.9% (inactive) | 0.9% (inactive) | 104% | -31.4% (inactive) | 116% | -0.559 (inactive) | -3.2e-05 (inactive) | 0.00974 (inactive) | 8.65% (inactive) | 4.53% (inactive) |
| CCCS(=O)(=O)N1CCCC(C(=O)N2CCC(Cc3ccccc3)CC2)C1 (stereo not drawn) | 662 | -11.9% (inactive) | 5% (inactive) | 105% | -82.7% (inactive) | 106% | -0.5 (inactive) | -0.000282 (inactive) | 0.00325 (inactive) | 11.3% (inactive) | 12.1% (inactive) |
| Nc1nc(-c2ccccc2Br)cs1 | 392 | 4.7% (inactive) | -8.3% (inactive) | 110% | -133% (inactive) | 119% | -0.574 (inactive) | -1.6e-05 (inactive) | 0.00573 (inactive) | -14.5% (inactive) | -27% (inactive) |
